The list is not random: actives were taken first. Their share in the collection is about 2.9%.
core dimer inh – inhibitors of HCV core protein dimerization, primary screen, biochemical, TR-FRET, high-throughput; TR-FRET GST/Flag-core106 dimerization, 1536-well; 300,000 compounds, 0.33% hits; inhibition, % at 5 µM;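 active = inhibition above the mean of all tested compounds plus 3 SD, set per screening campaign, cut at about 45% in these data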
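Assay system: tagged HCV core106 pair (GST and Flag); medium: KF-containing HEPES buffer, pH 7.45, DTT, CHAPS, BSA; also added: Eu donor and XL665 acceptor anti-tag antibodies; dosing: 5 µM single dose; timing: compound-protein-antibody incubation 4 h at 22.5 °C; signal: TR-FRET 671 and 617 nm emission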
PRMT1 FP inh – PRMT1 methyltransferase inhibitors, primary screen, biochemical, fluorescence polarization; 370,000 compounds, 1.3% hits; recombinant PRMT1, activity-based probe fluorescence polarization; inhibition, % at 2.79 µM; Protein arginine N-methyltransferase 1 (Homo sapiens), Q99873;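 active = inhibition above about 21% made by adding two undisclosed values, limit read from the data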
Target sequence (Q99873 whole entry, looked up): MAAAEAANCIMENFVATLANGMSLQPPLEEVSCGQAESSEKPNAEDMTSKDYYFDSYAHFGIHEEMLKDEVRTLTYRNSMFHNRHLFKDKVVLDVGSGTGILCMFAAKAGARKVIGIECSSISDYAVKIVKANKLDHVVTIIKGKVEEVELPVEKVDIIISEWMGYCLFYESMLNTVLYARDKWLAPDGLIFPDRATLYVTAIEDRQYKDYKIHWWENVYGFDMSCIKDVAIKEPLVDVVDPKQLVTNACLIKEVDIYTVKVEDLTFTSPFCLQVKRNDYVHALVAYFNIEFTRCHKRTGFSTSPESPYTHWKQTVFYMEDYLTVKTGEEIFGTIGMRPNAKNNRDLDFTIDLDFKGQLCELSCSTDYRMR
A3A deaminase – APOBEC3A ssDNA deaminase inhibitors, primary screen, selectivity assay for APOBEC3G inhibitor project, biochemical, FAM/TAMRA oligo cleavage fluorescence. recombinant A3A, FAM/TAMRA ssDNA deamination fluorescence. 330,000 compounds, 0.41% hits. inhibition, % at 20 µM. AID 493011, 2011. DNA dC->dU-editing enzyme APOBEC-3A (Homo sapiens), P31941;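 active = at least 40% inhibition at 20 µM here, with at most 30% in a related deaminase screen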;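 also: plate controls were A3A with DMSO for no effect and wells lacking A3A enzyme for full effect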
Target sequence (P31941 whole entry, looked up): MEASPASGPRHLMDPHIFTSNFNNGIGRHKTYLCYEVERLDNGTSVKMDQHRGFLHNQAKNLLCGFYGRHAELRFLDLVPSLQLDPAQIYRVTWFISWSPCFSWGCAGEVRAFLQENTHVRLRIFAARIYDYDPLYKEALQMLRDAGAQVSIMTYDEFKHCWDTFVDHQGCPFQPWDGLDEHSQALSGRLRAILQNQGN
A3G deaminase – APOBEC3G DNA deaminase inhibitors, primary screen, biochemical, fluorescence, single-stranded DNA substrate, uHTS | DNA dC->dU-editing enzyme APOBEC-3G (Homo sapiens), Q9HC16 | recombinant A3G, ssDNA deamination FAM/TAMRA fluorescence | inhibition, % at 20 µM | 330,000 compounds, 0.28% hits | AID 493012, 2011;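 active = inhibition of at least 40% at 20 µM, with no more than 30% in the related APOBEC3A deaminase screen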;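 also: plate controls were DMSO wells with A3G for no effect and wells lacking A3G enzyme for full effect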
ABHD5-PLIN5 inh – ABHD5-PLIN5 interaction inhibitors, primary screen, cell lysate, split luciferase complementation, luminescence; Split G. princeps luciferase complementation, 4 h; inhibition, % at 4 µM; 360,000 compounds, 0.78% hits;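 active = inhibition above the mean inhibition across every tested compound plus 3 SD, cut at about 22% in these data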;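 also: 0% = DMSO only wells and the 100% control is not disclosed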
NS3 helicase inh – inhibitors of HCV NS3 helicase, primary screen, biochemical, Cy5 molecular beacon fluorescence. Hepatitis C virus NS3 helicase. NS3 helicase DNA unwinding. inhibition, % at 10.9 µM. 290,000 compounds, 0.56% hits. AID 1800, 2009;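 active = inhibition above the mean of all tested compounds plus 3 SD, set per campaign, cut at about 35% in these data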;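 also: 0% = DMSO wells and 100% = thioflavine S control wells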
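Assay system: hepatitis C virus NS3 helicase domain fragment enzyme. Also added: annealed dual-labelled DNA beacon duplex, ATP-started. Timing: 1 h reaction at 25 °C, ATP-initiated. Technique: Cy5 fluorescence at 0 and 60 min, beacon hairpin quenching. Evaluation: % inhibition of unwinding. Replication: one well per compound.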
A3A conf – APOBEC3A deaminase inhibitors, retest, confirmation, selectivity assay for APOBEC3G inhibitor project, biochemical, single concentration, fluorescence readout; AID 493151, 2011; recombinant A3A, ssDNA deaminase UDG fluorescence assay; shares compounds with A3A deaminase; 1,400 compounds, 63% hits; inhibition, % at 20 µM;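 active = inhibition reaching a set limit, 80% of the first screen's cutoff, at 20 µM in any replicate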;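 also: plate controls were DMSO wells with A3A for no effect and wells lacking A3A enzyme for full effect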
UDG A3A counter – E. coli UDG inhibitors, confirmation, counter-screen for APOBEC3A inhibitor project, biochemical, single concentration, fluorescence, FAM/TAMRA oligo; shares compounds with A3A deaminase; UDG counterscreen, FAM/TAMRA uracil oligo fluorescence; inhibition, % at 20 µM; 1,000 tested, under 10 active; call rule not given here
* hit, by the source's call; x = no result shown.

SMILES	core dimer inh	PRMT1 FP inh	A3A deaminase	A3G deaminase	ABHD5-PLIN5 inh	NS3 helicase inh	A3A conf	UDG A3A counter
O=[N+]([O-])c1ccc2c(c1)ncn2-c1ccccc1	-14	1	x	x	1	-22	x	x
CN(Cc1ccc(Cl)c(Cl)c1)C(=O)C1=CC=CN2CCS(=O)(=O)N=C12	x	-3	47*	15	-1	x	43*	-2
CC(C)(C)NC(=O)NC(=O)CSc1nnc(COc2ccccc2Cl)o1	8	3	5	2	0	-2	x	x
CC(=O)Nc1nc(CC(C)C)cc(-c2ccco2)c1C#N	1	-2	40*	16	-1	1	51*	-3
COc1ccccc1OS(=O)(=O)c1ccc(NC(C)=O)cc1	0	-2	0	-5	3	-1	x	x
CC(C)CN(C(=O)CC(C)c1ccccc1)c1c(N)n(Cc2ccccc2)c(=O)[nH]c1=O (stereo not drawn)	-6	3	70*	20	-2	x	11	x
C[N+]1(CC(=O)OCCCc2ccccc2)CCCC1	4	4	55*	17	-6	-12	81*	-3
O=C(/C=C/c1ccco1)OCC(=O)N1CCCCC1	x	8	49*	14	-3	x	38*	3
CCOC(=O)c1ccc2c(c1)n(CCO)c(C)[n+]2CC	0	1	43*	21	1	-7	82*	7
COC(=O)c1ccccc1NC(=O)c1noc2c1CCC2	20	4	59*	23	4	x	47*	x
O=C(/C=C/c1cccnc1)c1ccccc1O	-11	-1	1	3	13	4	x	x
CC1C(=O)N(Cc2cn(CCC3OCCO3)nn2)CCS(=O)(=O)N1Cc1ccc(-c2ccccc2)cc1 (stereo not drawn)	x	-1	x	x	1	x	x	x
CC1=CC(C)(C)[N+](C)(C)c2ccccc21	-1	2	77*	14	1	7	72*	-35
O=C(NC1CCCc2ccccc21)c1cccc(F)c1 (stereo not drawn)	x	-4	x	x	-6	x	x	x
CC(=O)OCCn1c(C)[n+](CCOC(C)=O)c2cc(Cl)c(Cl)cc21	-2	2	82*	14	-2	12	81*	-1
C[N+]1(CC(=O)OCCCc2ccccc2)CCCCC1	3	-9	48*	16	-2	-1	83*	2
CC(=O)Nc1ccc(NC(=O)C(C)OC(=O)c2cccc(S(=O)(=O)N3CCCC3)c2)cc1 (stereo not drawn)	-5	2	42*	16	-2	x	6	x
CCOc1cc(/C=C2\C(=O)ON=C2c2ccccc2)cc(Br)c1O	10	3	-4	-7	-3	36	x	x
CC(=O)Nc1ccc(C(=O)NC2CCSc3ccccc32)cc1 (stereo not drawn)	1	0	45*	4	-1	2	-1	x
CC(NC(=S)Nc1ccc(F)cc1)c1ccccc1 (stereo not drawn)	12	-1	88*	-4	4	-7	10	11
CCC(CC)NC(=O)c1cccc([N+](=O)[O-])c1C	3	0	8	2	0	-3	x	x
O=C(CCC1CCN(C(=O)c2ccco2)CC1)NCc1ccc(F)cc1	11	-1	-3	-3	-5	4	x	x
COc1ccc(C2C(C(=O)N3CCOCC3)CC(=O)N2c2ccc(OC)cc2)cc1 (stereo not drawn)	x	-2	x	x	x	x	x	x
O=C(CSc1nnc(COc2ccccc2Cl)o1)NC(=O)NCc1ccco1	32	-1	59*	23	9	6	22*	-1
Cc1cc(C(=O)CSc2nnc(-c3ccccc3)o2)c(C)n1CC1COc2ccccc2O1 (stereo not drawn)	16	-3	-2	-4	-5	14	x	x
SMILES	core dimer inh	PRMT1 FP inh	A3A deaminase	A3G deaminase	ABHD5-PLIN5 inh	NS3 helicase inh	A3A conf	UDG A3A counter
O=C(CSc1nccc(=O)[nH]1)NCc1ccco1	-1	4	49*	18	-4	1	35*	0
O=C(c1cccc(C(F)(F)F)c1)N1CCN(CCc2ccccc2)CC1	-4	-3	-7	-5	-2	9	x	x
Cc1sc2ccccc2[n+]1CC(=O)c1ccccc1	-4	x	-4	-7	15	7	x	x
CCN(CC(=O)Nc1ccccc1C(F)(F)F)C(=O)c1ccccc1OCc1ccc(F)cc1	x	1	x	x	-1	x	x	x
CC[n+]1ccccc1/C=C1\Sc2ccc(C)cc2N1C	-11	2	54*	24	4	13	84*	-3
O=C(NC1CCCCC1)N1CCC(c2nc3ccc(Cl)cc3[nH]2)CC1	0	2	40*	-3	7	2	0	-1
O=C(c1ccco1)N1CCN(C2CN(C3CCCCC3)S(=O)(=O)C2)CC1 (stereo not drawn)	x	5	x	x	3	x	x	x
COc1ccc(Cn2nnnc2C(c2cccs2)N2CCN(c3ccccc3)CC2)cc1 (stereo not drawn)	10	-2	0	-2	-2	-6	x	x
COc1ccc(NC(=O)c2cc(-c3ccco3)nc3ccccc23)cn1	x	14	52*	14	10	x	45*	2
Cc1cc(F)ccc1NC(=O)C1CCCO1 (stereo not drawn)	2	2	57*	-7	-2	-4	0	5
O=C(CSc1ncn(-c2ccccc2)n1)Nc1ccc2c(c1)OCO2	16	0	46*	12	-2	1	11	x
CC1=C(C(=O)OC(C)C)C(c2ccc(Cl)cc2)n2c(sc(=Cc3ccc(OCC(=O)O)cc3)c2=O)=N1 (stereo not drawn)	x	12	x	x	-9	x	x	x
Cc1cc(C)c(CSc2ncnc3nc[nH]c23)c(C)c1	2	-4	53*	9	-5	-1	10	x
